The source made the active and inactive calls. No cut-off for these calls is given here.
Legend:
Plasmodium falciparum [1] = experiment: Antimalarial activity against Plasmodium falciparum 3D7 infected in human erythrocytes after 96 hrs in presence of 1 uM pantothenate by SYBR green fluorescence-based method; format: functional, organism-based; conditions: 3D7, 96 h
Procedure, shortened: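 Blood-stage parasites cultured 96 h in medium with 1 μM pantothenate across a range of compound concentrations; IC50 is the concentration giving 50% inhibition of proliferation. Each experiment run in triplicate, 2–7 independent experiments; mean ± range/2 (n = 2) or SEM (n = 3–7).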

[2] = target: T1, Pantothenate kinase, putative (Plasmodium falciparum (isolate 3D7)) (UniProt Q8ILP4); experiment: Inhibition of pantothenate kinase in Plasmodium falciparum 3D7 trophozoites at 100 uM using [14C]pantothenate as substrate after 15 to 60 mins by TopCount scintillation counting method relative to control
T1 sequence (whole entry): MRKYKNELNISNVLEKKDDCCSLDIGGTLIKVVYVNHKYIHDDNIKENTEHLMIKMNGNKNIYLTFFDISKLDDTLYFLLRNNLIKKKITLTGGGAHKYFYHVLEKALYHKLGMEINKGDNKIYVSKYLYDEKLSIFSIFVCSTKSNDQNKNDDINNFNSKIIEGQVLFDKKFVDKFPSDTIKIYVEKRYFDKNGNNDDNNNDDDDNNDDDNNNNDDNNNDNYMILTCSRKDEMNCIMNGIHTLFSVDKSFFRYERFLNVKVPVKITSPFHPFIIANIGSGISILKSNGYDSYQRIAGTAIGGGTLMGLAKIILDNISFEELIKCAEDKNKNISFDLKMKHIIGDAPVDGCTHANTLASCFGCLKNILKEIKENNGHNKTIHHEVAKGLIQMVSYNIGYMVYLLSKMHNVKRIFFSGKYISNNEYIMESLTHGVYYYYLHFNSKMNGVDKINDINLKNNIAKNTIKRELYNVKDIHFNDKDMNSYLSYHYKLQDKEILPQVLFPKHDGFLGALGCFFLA
Procedure, shortened: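 [14C]Pantothenate phosphorylation by PanK in P. falciparum lysate with compound at 100 μM. Pantothenate was 1.8 μM for R-compounds and 1 μM for S-compounds. Incubation period was pre-set within the linear range; percent inhibition versus DMSO-only controls. 3–8 experiments in duplicate, SEM.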

Plasmodium falciparum [3] = experiment: Ratio of IC50 for Plasmodium falciparum 3D7 infected in human erythrocytes in presence of 100 uM pantothenate to IC50 for Plasmodium falciparum 3D7 infected in human erythrocytes in presence of 1 uM pantothenate; format: functional
Procedure, shortened: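 Paired 96 h proliferation assays with parasites in medium containing 100 μM versus 1 μM pantothenate. Fold-increase = IC50 at 100 μM pantothenate divided by IC50 at 1 μM. Two independent experiments in triplicate; error is range/2.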

[4] = target: T2, Pantothenate kinase, putative (Plasmodium falciparum (isolate 3D7), UniProt Q8ILP4); experiment: Inhibition of pantothenate kinase in Plasmodium falciparum 3D7 trophozoites using [14C]pantothenate as substrate after 15 mins by TopCount scintillation counting method
T2 sequence (Q8ILP4 whole entry): T1 sequence (whole entry)
Procedure, shortened: (§1)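 PanK activity in P. falciparum lysate with 1.8 μM [14C]pantothenate and increasing compound concentrations, 15 min incubation within the linear range. Percent inhibition from [14C]pantothenate phosphorylated versus no compound. 2–5 experiments in duplicate; mean ± range/2 or SEM.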

[5] = Cysteine reactivity at pH 7.4 after 2 hrs by 1H NMR analysis; format: physicochemical; conditions: pH 7.4, 2 h
Procedure, shortened: (§2)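 Compound mixed with glutathione or L-cysteine at pH 7.4 and monitored by NMR for 2 h. The first spectrum was acquired 15 min after mixing. N-ethylmaleimide served as a reactive Michael acceptor reference.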

[6] = Cytotoxicity against HEK293 cells assessed as inhibition of cell proliferation at 100 uM after 96 hrs by CellTiter-Glo assay relative to control; format: cell-based; conditions: human
Procedure, shortened: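 HEK-293 proliferation measured over 96 h with compound at 100 μM; percent inhibition reported.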

[7] = Cytotoxicity against human WI38 cells assessed as inhibition of cell proliferation at 100 uM after 48 hrs by CellTiter-Glo assay relative to control; format: cell-based, WI-38
Procedure, shortened: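 WI-38 proliferation measured over 48 h with compound at 100 μM; percent inhibition reported.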

[8] = Selectivity index, ratio of cytotoxic concentration for HEK293 cells to IC50 for Plasmodium falciparum 3D7 infected in human erythrocytes in presence of 1 uM pantothenate; format: toxicity, cell-based; conditions: read-out: Selectivity Index
[9] = Selectivity index, ratio of cytotoxic concentration for human WI38 cells to IC50 for Plasmodium falciparum 3D7 infected in human erythrocytes in presence of 1 uM pantothenate; format: toxicity, cell-based; conditions: read-out: Selectivity Index
[10] = target: T1, Pantothenate kinase, putative (Plasmodium falciparum (isolate 3D7)); experiment: Inhibition of pantothenate kinase in Plasmodium falciparum 3D7 trophozoites at 1 to 100 uM using [14C]pantothenate as substrate after 15 mins by TopCount scintillation counting method; procedure, shortened: as §1
[11] = Cysteine reactivity at pH 7.4 after 15 mins by 1H NMR analysis; format: physicochemical; conditions: pH 7.4, 0.25 h; procedure, shortened: as §2
Plasmodium falciparum [12] = experiment: Antimalarial activity against blood stage of Plasmodium falciparum in presence of pantothenate by [3H]hypoxanthine incorporation assay; format: functional, organism-based
[13] = Drug metabolism in human erythrocytes infected with Plasmodium falciparum 3D7 trophozoites assessed as esterase-mediated compound hydrolysis at 1 mM after 3 hrs by 1H-13C-HSQC NMR analysis; format: ADME, cell-based; conditions: 1000 µM
Procedure, shortened: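 Infected erythrocytes (>95% parasitemia) incubated 3 h with 13C3-labelled or unlabelled compound. Metabolites were extracted from about 2 × 10^8 parasites and analysed by 1H-13C HSQC in D2O with 200 μM TSP as shift reference. Two independent experiments.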

SMILES | IC50 (Plasmodium falciparum [1]) | inhibition [2] | Ratio IC50 (Plasmodium falciparum [3]) | inhibition at 96 h, 100 µM [6] | inhibition at 48 h, 100 µM [7] | further results
CCOC(=O)/C=C/NC(=O)c1cccnc1 | > 200 µM | inactive | – | – | – | –
CC(C)(CO)[C@@H](O)C(=O)N/C=C/C(=O)OCc1ccccc1 | 13 µM | > 90% | >7.7 | 5% | 19% | IC50 [4]: 0.14 µM; Drug metabolism [5]: Metabolite_Notdetected; selectivity ratio [8]: > 8; selectivity ratio [9]: > 8
CCOC(=O)/C=C/NC(=O)[C@@H](O)C(C)(C)CO | > 100 µM | < 25% | – | -9% | -6% | –
CC(C)(C)OC(=O)/C=C/NC(=O)[C@@H](O)C(C)(C)CO | > 100 µM | < 25% | – | -8% | 14% | –
COC(=O)/C=C\NC(=O)[C@@H](O)C(C)(C)CO | > 100 µM | < 25% | – | -12% | -20% | –
CCOC(=O)/C=C/NC(=O)[C@H](O)C(C)(C)CO | 159 µM | > 90% | >1.3 | -5% | 36% | inhibition [10]: Active; selectivity ratio [8]: > 0.6; selectivity ratio [9]: > 0.6
CCOC(=O)/C=C\NC(=O)[C@H](O)C(C)(C)CO | > 200 µM | < 25% | – | -6% | 1% | –
CC(C)(CO)[C@H](O)C(=O)N/C=C/C(=O)OCc1ccccc1 | > 100 µM | < 25% | – | -6% | 19% | –
CCN1C(=O)C=CC1=O [N-ETHYLMALEIMIDE] | – | – | – | – | – | Drug metabolism [11]: Metabolite_Detected
CCOC(=O)/C=C/NC(=O)c1ccccc1 | 158 µM | inactive | 1 | – | – | –
CC(C)(C)OC(=O)/C=C\NC(=O)[C@@H](O)C(C)(C)CO | > 100 µM | < 25% | – | -11% | 26% | –
CC(C)(CO)[C@@H](O)C(=O)N/C=C\C(=O)OCc1ccccc1 | 89 µM | < 25% | 0.9 | 7% | 4% | –
CCOC(=O)/C=C/N1CCCCCCC1=O | 93 µM | inactive | 1 | – | – | –
CC(C)(CO)[C@H](O)C(=O)N/C=C/C(=O)O | > 100 µM | < 25% | – | -10% | 17% | –
CC(C)(C)OC(=O)/C=C\NC(=O)[C@H](O)C(C)(C)CO | 39 µM | < 25% | 1 | -9% | -14% | –
CC(C)(C)OC(=O)/C=C/NC(=O)[C@H](O)C(C)(C)CO | 42 µM | > 90% | 3.1 | -1% | 0% | inhibition [10]: Active; selectivity ratio [8]: > 2; selectivity ratio [9]: > 2

SMILES | IC50 (Plasmodium falciparum [1]) | inhibition [2] | Ratio IC50 (Plasmodium falciparum [3]) | inhibition at 96 h, 100 µM [6] | inhibition at 48 h, 100 µM [7] | further results
COC(=O)/C=C/NC(=O)[C@H](O)C(C)(C)CO | > 200 µM | > 90% | – | 0% | 4% | inhibition [10]: Active
COC(=O)/C=C/NC(=O)[C@@H](O)C(C)(C)CO | > 100 µM | < 25% | – | -2% | -18% | –
CC(C)(CO)[C@H](O)C(=O)N/C=C\C(=O)O | > 100 µM | < 25% | – | -11% | -19% | –
CCOC(=O)/C(C)=C/NC(=O)c1ccccc1 | 120 µM | inactive | 1 | – | – | –
CC(C)(CO)[C@@H](O)C(=O)N/C=C/C(=O)O | 36 µM | 87% | >2.8 | -17% | -23% | IC50 (Plasmodium falciparum [12]): 39 µM; IC50 [4]: 14 µM; Drug metabolism [5]: Metabolite_Notdetected; selectivity ratio [8]: > 3; selectivity ratio [9]: > 3
CCOC(=O)/C(C)=C/NC(=O)[C@@H]1OC(C)(C)OCC1(C)C | 93 µM | inactive | 1 | – | – | –
CCOC(=O)/C(C)=C/NC(=O)[C@H](O)C(C)(C)CO | > 200 µM | Active | – | – | – | inhibition [10]: inactive
CC(C)(CO)[C@@H](O)C(=O)N/[13CH]=[13CH]/[13C](=O)O | – | – | – | – | – | Drug metabolism [13]: Metabolite_Detected
CCOC(=O)/C=C/N1CCCCCC1=O | 181 µM | inactive | 0.9 | – | – | –
CCOC(=O)/C=C/NC(=O)[C@@H]1OC(C)(C)OCC1(C)C | 144 µM | inactive | 0.9 | – | – | –
CC(C)(CO)[C@@H](O)C(=O)N/[13CH]=[13CH]/[13C](=O)OCc1ccccc1 | – | – | – | – | – | Drug metabolism [13]: Metabolite_Notdetected
COC(=O)/C=C\NC(=O)[C@H](O)C(C)(C)CO | > 200 µM | < 25% | – | – | – | –
CCOC(=O)/C=C/N1CCCCCCCC1=O | 61 µM | inactive | 1.4 | – | – | –
CC(C)(CO)[C@H](O)C(=O)N/C=C\C(=O)OCc1ccccc1 | > 100 µM | < 25% | – | -7% | -2% | –
CCOC(=O)/C=C\NC(=O)[C@@H](O)C(C)(C)CO | > 100 µM | < 25% | – | -6% | -6% | –
CC(C)(CO)[C@@H](O)C(=O)N/C=C\C(=O)O | > 200 µM | < 25% | – | – | – | –

Source: ChEMBL document CHEMBL4138249, “Structure-activity analysis of CJ-15,801 analogues that interact with Plasmodium falciparum pantothenate kinase and inhibit parasite proliferation” (Eur J Med Chem, 2018)
